Data on 2 compounds can be found in ChEMBL document CHEMBL4402595, “Discovery of Orally Bioavailable Chromone Derivatives as Potent and Selective BRD4 Inhibitors: Scaffold Hopping, Optimization, and Pharmacological Evaluation” (J Med Chem, 2020).

For series [1], the target named is T1, Bromodomain-containing protein 4 (Homo sapiens, UniProt O60885). As to the kind of experiment: Inhibition of BRD4 in poly(I:C)-stimulated human SAECs TLR3-inducible IL-6 gene expression pre-incubated for 24 hrs before poly(I:C) stimulation for 4 hrs by qRT-PCR analysis. (In general: In qPCR the cycle at which signal appears reflects the starting amount.)
Series [2] concerns the target T1, Bromodomain-containing protein 4. The series can be described thus: Binding affinity to recombinant BRD4 BD2 (unknown origin) incubated for 1 hr by TR-FRET assay. Background: In TR-FRET formats the signal depends on donor and acceptor labels being close together.
Series [3] has the same target. As to the kind of experiment: Inhibition of BRD4 in poly(I:C)-stimulated human SAECs TLR3-inducible IL-6 gene expression at 10 uM pre-incubated for 24 hrs before poly(I:C) stimulation for 4 hrs by qRT-PCR analysis relative to control.
Series [4] addresses Bromodomain-containing protein 2 (Homo sapiens, UniProt P25440). The series can be described thus: Binding affinity to recombinant BRD2 BD2 (unknown origin) incubated for 1 hr by TR-FRET assay.
The target of series [5] is T1, Bromodomain-containing protein 4. The series can be described thus: Inhibition of BRD4 in poly(I:C)-stimulated human SAECs TLR3-inducible CIG5 gene expression pre-incubated for 24 hrs before poly(I:C) stimulation for 4 hrs by qRT-PCR analysis.
The target is the same in series [6]. As to the kind of experiment: Inhibition of BRD4 in poly(I:C)-stimulated human SAECs TLR3-inducible CIG5 gene expression at 10 uM pre-incubated for 24 hrs before poly(I:C) stimulation for 4 hrs by qRT-PCR analysis relative to control.
The target in series [7] is T2, CYP3A4 (Homo sapiens, UniProt P08684). As to the kind of experiment: Inhibition of CYP3A4 (unknown origin) at 10 uM using testosterone substrate relative to control. In kind it is ADME. Conditions: probe testosterone. An outline of the steps:
(§1)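 The CYP3A4 assay was run with midazolam or with testosterone as substrate.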

For another series, the target named is CYP2D6 (Homo sapiens, UniProt P10635). The series can be described thus: Inhibition of CYP2D6 (unknown origin) at 10 uM relative to control. In kind it is ADME.
Chain of CYP2D6 (P10635 whole entry): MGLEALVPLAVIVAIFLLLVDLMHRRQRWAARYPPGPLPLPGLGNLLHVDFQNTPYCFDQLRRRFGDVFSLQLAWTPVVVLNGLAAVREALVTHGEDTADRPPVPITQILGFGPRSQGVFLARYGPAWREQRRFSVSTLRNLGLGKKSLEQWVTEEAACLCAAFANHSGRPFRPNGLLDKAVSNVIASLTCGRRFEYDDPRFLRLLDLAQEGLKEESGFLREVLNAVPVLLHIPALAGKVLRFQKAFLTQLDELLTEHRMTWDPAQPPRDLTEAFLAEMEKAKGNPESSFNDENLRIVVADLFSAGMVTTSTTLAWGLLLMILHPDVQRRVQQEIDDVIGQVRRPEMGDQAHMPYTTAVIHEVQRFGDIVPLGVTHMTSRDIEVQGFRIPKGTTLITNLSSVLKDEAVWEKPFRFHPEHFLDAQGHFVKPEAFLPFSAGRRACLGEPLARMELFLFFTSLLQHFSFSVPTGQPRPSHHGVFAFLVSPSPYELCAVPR
Series [8] addresses T2, CYP3A4. As to the kind of experiment: Inhibition of CYP3A4 (unknown origin) at 10 uM using midazolam substrate relative to control. In kind it is ADME. Conditions: probe midazolam. An outline of the steps:
as §1

Series [9] is described as follows: Unbound fraction in mouse plasma at 2 uM. In kind it is ADME, cell-free.
The target in the next series is CYP2C9 (Homo sapiens, UniProt P11712). The series can be described thus: Inhibition of CYP2C9 (unknown origin) at 10 uM relative to control. In kind it is ADME.
Chain of CYP2C9 (P11712 whole entry): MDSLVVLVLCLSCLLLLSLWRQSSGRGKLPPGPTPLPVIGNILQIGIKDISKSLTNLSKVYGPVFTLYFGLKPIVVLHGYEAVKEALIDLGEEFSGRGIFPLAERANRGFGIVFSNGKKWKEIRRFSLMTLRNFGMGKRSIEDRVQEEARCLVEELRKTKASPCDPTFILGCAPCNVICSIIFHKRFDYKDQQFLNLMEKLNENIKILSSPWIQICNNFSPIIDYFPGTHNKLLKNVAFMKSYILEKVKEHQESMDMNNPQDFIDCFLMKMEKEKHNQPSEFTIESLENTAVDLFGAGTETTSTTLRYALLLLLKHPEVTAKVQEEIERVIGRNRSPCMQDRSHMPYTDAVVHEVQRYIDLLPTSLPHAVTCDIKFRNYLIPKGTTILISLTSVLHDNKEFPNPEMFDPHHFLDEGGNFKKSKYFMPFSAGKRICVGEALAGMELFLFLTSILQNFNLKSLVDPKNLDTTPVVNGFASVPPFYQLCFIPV
The target of another series is T3, CYP2C8 (Homo sapiens, UniProt P10632).
T3 sequence (P10632 whole entry): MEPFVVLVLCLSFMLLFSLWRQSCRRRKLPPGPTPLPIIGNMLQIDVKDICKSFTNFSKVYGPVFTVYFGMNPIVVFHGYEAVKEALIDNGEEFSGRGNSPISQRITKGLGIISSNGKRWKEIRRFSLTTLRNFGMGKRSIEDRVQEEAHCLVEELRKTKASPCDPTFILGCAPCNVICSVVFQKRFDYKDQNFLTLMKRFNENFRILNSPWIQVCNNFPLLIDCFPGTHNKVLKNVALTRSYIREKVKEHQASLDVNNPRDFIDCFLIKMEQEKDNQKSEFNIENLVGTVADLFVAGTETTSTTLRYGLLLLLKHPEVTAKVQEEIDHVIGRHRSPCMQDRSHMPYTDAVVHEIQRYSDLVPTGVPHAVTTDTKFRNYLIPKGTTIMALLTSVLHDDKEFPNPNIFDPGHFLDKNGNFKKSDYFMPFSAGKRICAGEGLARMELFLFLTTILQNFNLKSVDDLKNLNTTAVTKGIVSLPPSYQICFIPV
As to the kind of experiment: Inhibition of CYP2C8 (unknown origin) at 10 uM relative to control. In kind it is ADME.

Series [10] deals with Voltage-gated inwardly rectifying potassium channel KCNH2 (Homo sapiens, UniProt Q12809). The series can be described thus: Inhibition of human ERG.
Chain of Voltage-gated inwardly rectifying potassium channel KCNH2 (Q12809 whole entry): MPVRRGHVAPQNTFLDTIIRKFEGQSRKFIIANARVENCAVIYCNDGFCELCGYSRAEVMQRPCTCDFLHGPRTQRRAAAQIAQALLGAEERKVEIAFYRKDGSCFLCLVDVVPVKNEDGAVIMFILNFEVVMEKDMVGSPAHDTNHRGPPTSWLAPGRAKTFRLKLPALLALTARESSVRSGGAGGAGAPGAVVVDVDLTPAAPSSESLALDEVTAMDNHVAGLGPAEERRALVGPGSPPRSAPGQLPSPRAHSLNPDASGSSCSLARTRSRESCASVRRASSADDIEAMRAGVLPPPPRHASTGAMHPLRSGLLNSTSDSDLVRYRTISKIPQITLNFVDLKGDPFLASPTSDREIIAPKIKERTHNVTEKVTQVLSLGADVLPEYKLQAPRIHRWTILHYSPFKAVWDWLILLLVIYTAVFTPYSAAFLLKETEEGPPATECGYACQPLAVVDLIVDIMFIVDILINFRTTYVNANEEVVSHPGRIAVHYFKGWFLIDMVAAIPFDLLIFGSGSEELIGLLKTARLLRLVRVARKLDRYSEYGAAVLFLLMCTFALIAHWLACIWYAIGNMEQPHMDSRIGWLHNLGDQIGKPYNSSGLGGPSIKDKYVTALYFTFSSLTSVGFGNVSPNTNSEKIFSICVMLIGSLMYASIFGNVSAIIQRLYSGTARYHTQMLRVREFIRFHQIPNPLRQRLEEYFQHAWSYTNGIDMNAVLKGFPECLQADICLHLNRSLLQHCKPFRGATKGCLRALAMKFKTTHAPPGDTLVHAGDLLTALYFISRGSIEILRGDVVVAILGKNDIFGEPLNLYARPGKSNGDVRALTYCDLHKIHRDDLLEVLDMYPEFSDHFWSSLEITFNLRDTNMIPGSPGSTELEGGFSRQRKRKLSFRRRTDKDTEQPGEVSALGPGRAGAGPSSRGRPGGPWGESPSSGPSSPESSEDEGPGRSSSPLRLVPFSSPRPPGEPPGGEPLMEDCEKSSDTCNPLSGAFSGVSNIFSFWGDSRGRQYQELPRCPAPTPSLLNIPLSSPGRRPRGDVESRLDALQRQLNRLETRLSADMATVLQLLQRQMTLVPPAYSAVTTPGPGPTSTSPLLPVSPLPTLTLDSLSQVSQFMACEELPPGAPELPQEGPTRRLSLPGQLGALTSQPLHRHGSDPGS
For a further series, the target named is T4, CYP1A2 (Homo sapiens, UniProt P05177).
T4 sequence (P05177 whole entry): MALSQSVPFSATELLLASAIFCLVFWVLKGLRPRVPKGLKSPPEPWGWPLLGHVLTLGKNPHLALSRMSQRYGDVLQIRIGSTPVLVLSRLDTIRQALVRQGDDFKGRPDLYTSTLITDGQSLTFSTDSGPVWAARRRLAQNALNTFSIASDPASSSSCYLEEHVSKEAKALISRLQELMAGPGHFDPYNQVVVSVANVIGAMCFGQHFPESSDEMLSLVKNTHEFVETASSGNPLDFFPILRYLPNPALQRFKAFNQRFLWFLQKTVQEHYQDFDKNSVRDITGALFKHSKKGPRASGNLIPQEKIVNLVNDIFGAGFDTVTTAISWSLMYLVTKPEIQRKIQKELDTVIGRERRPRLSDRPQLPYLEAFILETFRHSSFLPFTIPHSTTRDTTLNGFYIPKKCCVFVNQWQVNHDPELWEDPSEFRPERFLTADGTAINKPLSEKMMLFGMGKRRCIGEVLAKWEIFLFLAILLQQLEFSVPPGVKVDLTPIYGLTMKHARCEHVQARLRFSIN
The series can be described thus: Inhibition of CYP1A2 (unknown origin) at 10 uM relative to control. In kind it is ADME.

Another series addresses CYP2C19 (Homo sapiens, UniProt P33261). As to the kind of experiment: Inhibition of CYP2C19 (unknown origin) at 10 uM relative to control. In kind it is ADME.
Series [11] can be described thus: Clearance in human liver microsomes. In kind it is ADME, Microsome.

T2 sequence (P08684 whole entry): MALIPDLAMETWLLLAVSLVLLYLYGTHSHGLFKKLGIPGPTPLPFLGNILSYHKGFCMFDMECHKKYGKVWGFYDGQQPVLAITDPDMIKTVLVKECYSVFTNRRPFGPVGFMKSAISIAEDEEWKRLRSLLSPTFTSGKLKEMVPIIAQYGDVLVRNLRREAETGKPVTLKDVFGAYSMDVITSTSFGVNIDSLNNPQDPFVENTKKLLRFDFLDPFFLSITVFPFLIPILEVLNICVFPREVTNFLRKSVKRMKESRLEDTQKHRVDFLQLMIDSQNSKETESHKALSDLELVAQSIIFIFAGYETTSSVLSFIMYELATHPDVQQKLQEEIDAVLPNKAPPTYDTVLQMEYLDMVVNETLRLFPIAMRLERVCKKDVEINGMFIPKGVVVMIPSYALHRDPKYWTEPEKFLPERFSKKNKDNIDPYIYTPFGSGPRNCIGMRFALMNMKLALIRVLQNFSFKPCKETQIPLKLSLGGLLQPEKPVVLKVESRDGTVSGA
Chain of CYP2C19 (P33261 whole entry): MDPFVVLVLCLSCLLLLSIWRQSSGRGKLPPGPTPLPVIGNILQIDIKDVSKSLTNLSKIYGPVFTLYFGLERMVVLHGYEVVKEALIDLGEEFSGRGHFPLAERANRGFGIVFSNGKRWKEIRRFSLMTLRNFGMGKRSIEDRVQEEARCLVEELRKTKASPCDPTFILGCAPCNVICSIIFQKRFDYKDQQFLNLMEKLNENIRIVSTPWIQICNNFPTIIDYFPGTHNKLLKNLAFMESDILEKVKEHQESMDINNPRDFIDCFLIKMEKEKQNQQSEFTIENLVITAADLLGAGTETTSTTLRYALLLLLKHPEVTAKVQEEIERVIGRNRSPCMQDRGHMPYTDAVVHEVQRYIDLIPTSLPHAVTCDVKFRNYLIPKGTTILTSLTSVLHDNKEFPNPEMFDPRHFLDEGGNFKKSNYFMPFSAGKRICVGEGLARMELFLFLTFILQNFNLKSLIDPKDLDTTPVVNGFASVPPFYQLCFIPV
Chain of Bromodomain-containing protein 2 (P25440 whole entry): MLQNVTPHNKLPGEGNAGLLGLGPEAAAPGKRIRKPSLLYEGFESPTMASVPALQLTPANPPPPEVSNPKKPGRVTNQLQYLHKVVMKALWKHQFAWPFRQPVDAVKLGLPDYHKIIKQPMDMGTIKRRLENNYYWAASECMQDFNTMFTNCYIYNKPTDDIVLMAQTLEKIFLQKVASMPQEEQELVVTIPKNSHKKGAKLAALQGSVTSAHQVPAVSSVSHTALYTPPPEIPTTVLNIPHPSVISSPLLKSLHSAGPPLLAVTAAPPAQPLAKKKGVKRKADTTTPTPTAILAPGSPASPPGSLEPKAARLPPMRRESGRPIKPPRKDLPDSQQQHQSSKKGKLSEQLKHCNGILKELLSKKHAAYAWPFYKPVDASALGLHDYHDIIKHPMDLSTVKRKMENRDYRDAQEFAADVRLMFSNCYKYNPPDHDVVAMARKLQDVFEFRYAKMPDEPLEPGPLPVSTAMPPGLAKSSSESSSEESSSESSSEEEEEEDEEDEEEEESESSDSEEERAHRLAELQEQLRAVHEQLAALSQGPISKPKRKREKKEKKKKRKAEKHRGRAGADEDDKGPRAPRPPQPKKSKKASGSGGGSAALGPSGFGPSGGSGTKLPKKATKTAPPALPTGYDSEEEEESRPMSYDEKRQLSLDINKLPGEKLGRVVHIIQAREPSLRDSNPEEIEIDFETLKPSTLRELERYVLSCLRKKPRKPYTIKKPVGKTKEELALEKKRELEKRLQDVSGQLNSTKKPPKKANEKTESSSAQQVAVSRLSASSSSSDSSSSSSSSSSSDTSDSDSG

Broadly, the IC50 is the concentration that inhibits the measured activity by half. In general, inhibition refers to the share of the control response that was lost under treatment. High values mean a strong effect, low ones a weak effect. For `COc1cc(OC)c2c(=O)cc(-c3cc(C)c(OC[C@H](O)CN4CCCCC4)c(C)c3)oc2c1`, the IC50 came to 1100 nM in [1], 684 nM in series [2], 845 nM in [4] and 520 nM in series [5]. Besides, the inhibition in series [3] was 100%; in series [6], 99%.

For `COc1cc(OC)c2c(=O)cc(-c3cc(C)c(OC[C@H](O)CN4CCN(C)CC4)c(C)c3)oc2c1`, the inhibition at 10 µM was found to be 8.2% against CYP3A4 [7]; 0% on CYP2D6; 9.5% at CYP3A4 [8]; 1.9% at CYP2C9; 17% against CYP2C8; 0% at CYP1A2. The compound further registered an inhibition at 10 µM against CYP2C19 of 1.7%. This compound also came in with a Fu in series [9] of 12%. Also, in [10], the IC50 is more than 30000 nM. The compound further had a CLH in series [11] of 5.6 µL/min/mg.
